This is an account of results in ChEMBL document CHEMBL3992561, “Synthesis of 1,3,5-trisubstituted pyrazolines as potential antimalarial and antimicrobial agents” (Bioorg Med Chem, 2017).

The subject of series [1] is Plasmodium falciparum. Nature of the series: Antimalarial activity against chloroquine-resistant Plasmodium falciparum RKL-9 schizont infected in RBC measured after 24 to 30 hrs hrs by giemsa staining based light microscopic method. The series is classed as functional. Put shortly:
(§1)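 Asynchronous cultures synchronised to rings with 5% aqueous sorbitol, other stages removed by centrifugation; parasitemia about 1% in fresh washed RBCs. Compounds dissolved in DMSO, diluted in RPMI-1640, tested at several concentrations in triplicate; drug-free wells as control. Incubation 37°C in CO2 for 24-30 h until schizont maturation; methanol-fixed Giemsa smears counted under oil immersion; % inhibition, IC50 by probit; n=2.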

The subject of another series is HepG2. The series can be described thus: Cytotoxicity against human HepG2 cells assessed as reduction in cell viability after 7 days by MTT assay. The following applies: HepG2, 168 h. Type of series: cell-based. Put shortly: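 HepG2 cells maintained in RPMI 1640 with 10% FCS. Seeded at 5 x 10^2 cells per well and pre-incubated 1 h at 37°C, 5% CO2. Serial dilutions from DMSO stocks added, with medium and DMSO solvent controls. Cells incubated seven days, then MTT (5 mg/ml) added for 4 h. Formazan dissolved in ethanol, A570 read. IC50 by non-linear regression of % growth against log concentration.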
(In general: Tetrazolium dyes change colour on reduction, which living cells bring about.)

The test system of series [2] is Plasmodium falciparum. The series can be described thus: Antimalarial activity against chloroquine-sensitive Plasmodium falciparum MRC-2 schizont infected in RBC measured after 24 to 30 hrs hrs by giemsa staining based light microscopic method. The series is classed as functional. Put shortly:
as §1

Another series relates to Escherichia coli. Nature of the series: Antibacterial activity against Escherichia coli MTCC 51 after 24 hrs by broth microdilution method. Type of series: functional. The following applies: MTCC 51, 24 h. Put shortly: (§2)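 Broth microdilution per NCCLS in Mueller-Hinton broth, inoculum 5 x 10^5 CFU/ml. Compounds dissolved in DMSO, twofold serial dilutions made in sterile distilled water. Incubated at 35°C for 24 h. MIC (µg/ml) taken as the lowest concentration with no visible turbidity by unaided eye. Ciprofloxacin as positive control. Three replicates, mean ± SD.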
On the technique in general: Dilution methods test growth across graded concentrations, often in twofold steps.

The test system of the next series is Aspergillus niger. Nature of the series: Antifungal activity against Aspergillus niger MTCC 8189 after 48 hrs by broth microdilution method. The series is classed as functional. The following applies: MTCC 8189, 48 h. In short, it runs like this: (§3)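 Fungi grown in Sabouraud liquid medium, inoculum 0.5–2.5 x 10^3 CFU/ml. Broth microdilution per NCCLS using twofold serial dilutions in sterile water from DMSO solutions. Incubated at 35°C for 48 h. MIC (µg/ml) was the lowest concentration with no visible growth by eye. Fluconazole as positive control. Mean ± SD of three replicates.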

The next series deals with Candida albicans. Nature of the series: Antifungal activity against Candida albicans MTCC 227 after 48 hrs by broth microdilution method. The series is classed as functional. To be noted: MTCC 227, 48 h. Put shortly:
as §3

For a further series, the system named is Pseudomonas aeruginosa. The series can be described thus: Antibacterial activity against Pseudomonas aeruginosa MTCC 741 after 24 hrs by broth microdilution method. Type of series: functional. To be noted: MTCC 741, 24 h. In short, it runs like this:
as §2

Series [3] can be described thus: Inhibition of beta-hematin formation assessed as reduction in acetate buffer-initiated hemozoin formation after 18 hrs by spectrophotometric method relative to control. On the set-up: concentration or dose not given beside the values. To be noted: concentration not given here. In short, it runs like this: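 Colorimetric β-hematin assay after Ncokazi and Egan. Haemin chloride in DMSO, with compounds at 0.12–5 molar equivalents to haemin and DMSO as control. Reaction started with acetate buffer pH 5.0 and run 18 h at 37°C. Pellet then washed with DMSO to remove unreacted haematin. % inhibition computed from test versus control absorbance. Duplicate determinations.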

The test system of the next series is Staphylococcus aureus. The series can be described thus: Antibacterial activity against Staphylococcus aureus MTCC 3160 after 24 hrs by broth microdilution method. Type of series: functional. To be noted: MTCC 3160, 24 h. In short, it runs like this:
as §2

Series [4] is described as follows: Selectivity index, ratio of IC50 for human HepG2 cells to IC50 for chloroquine-resistant Plasmodium falciparum RKL-9 schizont infected in RBC. The series is classed as toxicity. The following applies: read-out: Ratio IC50. Put shortly:
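HepG2 in RPMI 1640 with 10% FCS, 5 x 10^2 cells/well, serial dilutions (DMSO stocks) added after 1 h; 7 days at 37°C, 5% CO2; MTT 4 h, formazan in ethanol, absorbance 570 nm; IC50 by non-linear regression, one experiment in duplicate. Index = HepG2 IC50 / RKL-9 antiplasmodial IC50.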

Another series relates to Bacillus subtilis. Nature of the series: Antibacterial activity against Bacillus subtilis MTCC 121 after 24 hrs by broth microdilution method. Type of series: functional. The following applies: MTCC 121, 24 h. In short, it runs like this: as §2

The structures appear in SMILES notation. Converted amounts (≈) assume the structure as drawn.

As for `COc1ccc(C2CC(c3ccc(O)cc3)=NN2C(=O)c2cccnc2)cc1C` (stereo unspecified), the IC50 with Plasmodium falciparum [1] stood at 779 nM; in the series on HepG2, 44800 nM; with Plasmodium falciparum [2] it was 63 nM. For the same compound, the minimal inhibitory concentration (MIC) is 12.5 µg/mL (≈ 32.3 µM) against Escherichia coli; 25 µg/mL (≈ 64.5 µM) in the series with Aspergillus niger; 50 µg/mL (≈ 129 µM) against Candida albicans; 6.5 µg/mL (≈ 16.8 µM) against Pseudomonas aeruginosa; 25 µg/mL (≈ 64.5 µM) in the series on Staphylococcus aureus; 25 µg/mL (≈ 64.5 µM) against Bacillus subtilis. Further, in series [3], the inhibition came to 66%. In addition, the selectivity ratio in series [4] amounted to 57.5.

The IC50 is the concentration that inhibits the measured activity by half. As usually defined, the MIC is the smallest concentration in the dilution series that meets the test's criterion for growth inhibition. As usually defined, the inhibition is the relative decrease from the control value, in per cent.
